NPY1 pot ag: NPY-Y1 receptor potentiators or agonists, primary screen, cell-based. Neuropeptide Y receptor type 1 (Homo sapiens), P25929. NPY-Y1 expressing cells, potentiator/agonist activation. activation, % at 3.6 µM. 220,000 compounds, 0.37% hits; in the data active = activation above about 33%, passing the limit was not always enough;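 also: cells stimulated with NPY at EC10 then isoproterenol at EC100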
Target sequence (P25929 whole entry, looked up): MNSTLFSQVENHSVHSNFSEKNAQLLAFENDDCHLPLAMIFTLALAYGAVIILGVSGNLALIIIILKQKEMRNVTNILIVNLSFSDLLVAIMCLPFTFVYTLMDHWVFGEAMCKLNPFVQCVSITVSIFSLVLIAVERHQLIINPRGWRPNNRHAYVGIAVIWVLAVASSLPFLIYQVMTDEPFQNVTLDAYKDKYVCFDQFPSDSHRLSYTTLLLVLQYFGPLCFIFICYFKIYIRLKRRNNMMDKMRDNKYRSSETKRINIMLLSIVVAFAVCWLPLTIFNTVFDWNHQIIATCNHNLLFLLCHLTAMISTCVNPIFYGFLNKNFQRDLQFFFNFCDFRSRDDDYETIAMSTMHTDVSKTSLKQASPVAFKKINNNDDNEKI
NPY-Y2 PAM-ag: NPY-Y2 potentiators or agonists, primary screen, cell-based; Neuropeptide Y receptor type 2 (Homo sapiens), P49146; cells expressing NPY-Y2, potentiator/agonist read-out; activation, % at 3.6 µM; 220,000 compounds, 0.45% hits; AID 1359, 2008; in the data active = activation above about 27%;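 also: cells stimulated with NPY near EC25 plus isoproterenol at EC100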
S1P4 ag: S1P4 receptor agonists, primary screen, cell-based; Sphingosine 1-phosphate receptor 4 (Homo sapiens), O95977; AID 1509, 2009; 220,000 compounds, 0.35% hits; S1P4-expressing cell line, agonist reporter assay; activation, % at 4.98 µM; in the data active = activation above about 11%
NPY Y2 blocker: NPY-Y2 receptor antagonists, primary screen, cell-based; Neuropeptide Y receptor type 2 (Homo sapiens), P49146; 140,000 compounds, 0.99% hits; NPY-Y2 expressing cells, antagonist mode; inhibition, % at 2.7 µM
NPY Y1 blocker: NPY-Y1 receptor antagonists, primary screen, cell-based; Neuropeptide Y receptor type 1 (Homo sapiens), P25929; 200,000 compounds, 1% hits; AID 1040, 2008; HEK293-CNG Y1 cells, membrane potential fluorescence; NPY at EC95, then isoproterenol; inhibition, % at 3.6 µM;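 active = inhibition above the campaign mean inhibition of all tested compounds plus 3 SD, cut at about 20% in these data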
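Benchmarks – high control isoproterenol alone, low control NPY with isoproterenol · Material – HEK293 Y1/CNG channel cell line · Times – dye 3 h, compound 60 min room temperature, stimulation 45 min · Probe or stimulus – NPY (25 nM), isoproterenol (1 µM), Ro 20-1724 (25 µM) · Evaluation – % inhibition of NPY effect · Signal – fluorescence, membrane potential probe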
S1P4 antag: S1P4 receptor antagonists, primary screen, cell-based. Sphingosine 1-phosphate receptor 4 (Homo sapiens), O95977. AID 1510, 2009. 220,000 compounds, 0.26% hits. inhibition, % at 4.98 µM. S1P4-expressing cells, antagonist mode, reporter read-out; in the data active = inhibition above about 29%
NPY-Y1 ant conf: NPY-Y1 receptor antagonists, retest of hits, confirmation, HEK293-CNG cells, membrane potential fluorescence, triplicate; shares compounds with NPY Y1 blocker; cAMP; NPY challenge against isoproterenol-raised cAMP; inhibition, % at 3.6 µM; 1,200 compounds, 21% hits; AID 1254, 2008; in the data active = inhibition above about 20%
NPY-Y2 antag ct: NPY-Y2 receptor antagonists, selectivity check, confirmation, counter-screen for NPY-Y1 antagonist project, HEK293-CNG cells, membrane potential fluorescence, triplicate; inhibition, % at 3.6 µM; 1,200 compounds, 28% hits; antagonism; cells given NPY, then isoproterenol; AID 1255, 2008; shares compounds with NPY Y1 blocker
Large screens that a line does not name were inactive (follow-up assays come after a bar, where shown). A selection: hits, their analogues and other compounds. The true share with any hit is near 2.4%. Rule as the data show it, unless noted: active = inhibition above about 17%; inactive = the rest.

COc1ccc(N2CCN(c3oc(-c4ccco4)nc3C#N)CC2)cc1	NPY Y1 blocker 22 | NPY-Y1 ant conf inactive | NPY-Y2 antag ct inactive
COc1cc(NC(=O)CSc2nnc3c(n2)[nH]c2ccc(S(=O)(=O)NC(C)C)cc23)cc(OC)c1OC	none (no result: NPY Y2 blocker)
CCOC(=O)C1(CCOc2ccccc2)CCN(Cc2cccn2-c2cccnc2)CC1	none (no result: NPY Y2 blocker)
CC(NC(=O)COC(=O)CCNC(=O)c1ccco1)C12CC3CC(CC(C3)C1)C2 (configuration not stated)	NPY Y1 blocker 20.3 | NPY-Y1 ant conf 22.1 | NPY-Y2 antag ct 27.1
CCc1cccc(CC)c1NC(=O)CN1CC(C)SC1=NC1CCCCC1 (configuration not stated)	NPY Y1 blocker 34 | NPY-Y1 ant conf 34 | NPY-Y2 antag ct 17
O=C(NC1CCCCC1)C(c1ccncc1)N(Cc1ccc2c(c1)OCO2)C(=O)C(F)(F)F (configuration not stated)	NPY Y1 blocker 21 | NPY-Y1 ant conf inactive | NPY-Y2 antag ct inactive
Cc1ccc(C(=O)c2cc([N+](=O)[O-])ccc2N2CC(C)OC(C)C2)cc1 (configuration not stated)	none
COc1cc2c(cc1OC)C(c1cccs1)N(C(=S)NC(C)C)CC2 (configuration not stated)	NPY Y1 blocker 29.9 (no result: NPY Y2 blocker) | NPY-Y1 ant conf inactive | NPY-Y2 antag ct inactive
Cc1ccc(Nc2nc(N)nc(CSc3ncccn3)n2)cc1	none
Cc1ccc(C)c(N2CCN(CCCNC(=O)Cn3cccc3C(=O)c3ccccc3C)CC2)c1	none (no result: NPY Y2 blocker)
N#C/C(=C\c1cccs1)C(=O)Nc1nccs1	none (no result: NPY Y2 blocker)
CC(=O)N1CCN(c2ccc(NC(=O)c3ccc(N4CCCC4)c([N+](=O)[O-])c3)cc2Cl)CC1	none
CCOC(=O)C1(Cc2ccccc2)CCN(Cc2cccn2-c2cccnc2)CC1	NPY Y1 blocker 30 (no result: NPY Y2 blocker) | NPY-Y1 ant conf inactive | NPY-Y2 antag ct inactive
Cc1c(C(=O)OCC(C)C)[nH]c2c1C(=O)CC(c1cccs1)C2 (configuration not stated)	NPY Y1 blocker 30 | NPY-Y1 ant conf inactive | NPY-Y2 antag ct 24
CN1C[C@@H]2C[C@@H](C3=Cc4cc(Cl)ccc4OC3)N3CCC[C@@]23C1=O	none (no result: NPY Y2 blocker)
Cn1c(=O)c2c([nH]c(OCc3ccc(Cl)cc3Cl)[n+]2Cc2ccc(F)cc2)n(C)c1=O	none (no result: NPY Y2 blocker, NPY Y1 blocker)
Cc1nn(-c2ccccc2)nc1C(=O)Oc1cc(C(F)(F)F)nn1-c1ccccc1	none (no result: NPY Y2 blocker, NPY Y1 blocker)
CCCCCCCCCCOC(=O)C[N+](C)(C)C/C=C(/C)Cl	NPY Y1 blocker 22.6 | NPY-Y1 ant conf inactive | NPY-Y2 antag ct inactive
c1cncc(CSc2ccc(-c3ccc4c(c3)OCO4)nn2)c1	none (no result: NPY Y2 blocker)
Cc1cc(C)c(CN2CCC(CO)(CCOc3ccccc3)CC2)cc1C	NPY Y1 blocker 30.4 (no result: NPY Y2 blocker) | NPY-Y1 ant conf inactive | NPY-Y2 antag ct 23.2
Cc1ccc(NC(=O)C(c2ccccc2)C2CCCC2)cc1 (configuration not stated)	NPY Y1 blocker 24 | NPY-Y1 ant conf inactive | NPY-Y2 antag ct inactive
CCOc1ccccc1N(C(=O)c1ccco1)C(C(=O)NC1CCCC1)c1cccnc1 (configuration not stated)	none
Cc1cc(C)c2cc(C(=O)N3CCc4ccccc4C3)[nH]c2c1	none (no result: NPY Y2 blocker, NPY Y1 blocker)
COc1ccc(N(C)S(=O)(=O)c2cccc(C(=O)NCC3CCCCC3)c2)cc1	NPY Y1 blocker 26 (no result: NPY Y2 blocker) | NPY-Y1 ant conf 21 | NPY-Y2 antag ct inactive
N/C(Cc1ccc(Cl)cc1)=N\OC(=O)Cc1ccc([N+](=O)[O-])cc1	none
Cc1ccc(N2C(=O)N(CC(=O)NCc3ccccc3Cl)C(=O)C2C)cc1 (configuration not stated)	none (no result: NPY Y2 blocker)
C[C@@H](C(=O)N[C@@H](Cc1c[nH]c2ccccc12)C(=O)O)n1nnc2ccccc2c1=O	none (no result: NPY Y2 blocker, NPY Y1 blocker)
CCCCn1c(NC(=S)Nc2ccccc2)nc2ccccc21	none
